Laboratory results taken from ChEMBL document CHEMBL1122649, “3-Alkyl-2-aryl-3H-naphth[1,2-d]imidazoles, a novel class of nonacidic antiinflammatory agents” (J Med Chem, 1984).

Assays:
[1] = test system: Rattus norvegicus; assay: Antiinflammatory activity measured as the percentage inhibition of edema in carrageenan induced rat paw after peroral administration of 200 mg/kg of compound; assay type: functional; settings: route oral
In short: (§1)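 Female Wistar rats (120–150 g), 10 per dose, dosed orally with an aqueous suspension in 0.5% methocel (10 mL/kg) 1 h before 0.05 mL of 1% carrageenin in saline was injected into the right hind paw aponeurosis. Paw volume was read plethysmographically at injection and 4 h later. Inhibition is given relative to vehicle controls. Screening dose 200 mg/kg; 100 mg/kg was tested when inhibition exceeded 30%. Student's t test.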

[2] = test system: Rattus norvegicus; assay: Antiinflammatory activity was measured as the percentage inhibition of edema in carrageenan induced rat paw after peroral administration of 100 mg/kg of compound; assay type: functional; settings: route oral; in short: as §1
[3] = organism: Rattus norvegicus; assay: Compound was evaluated for its analgesic activity by Randall-Selitto test in comparison with that of Aspirin; assay type: functional
In short: (§2)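 Randall–Selitto pain threshold, measured on the inflamed right hind paw of male Wistar rats (170–200 g), 10 per dose. Edema was induced with 0.1 mL of 20% yeast suspension in saline. Oral dosing in 0.5% methocel (10 mL/kg), highest dose one-fifth of LD50, then scaling down through 100, 50, 20, 10, 5 and 2 mg/kg. Threshold read before dosing, then hourly for 6 h. Potency expressed relative to aspirin = 1.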

[4] = organism: Rattus norvegicus; assay: Compound was evaluated for its antipyretic activity by antipyresis effect in comparison with that of Aspirin.; assay type: functional
In short: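 Male Sprague-Dawley rats (120–150 g), 6 per dose, starved 18 h and kept at 24 °C; rats above 38 °C were excluded. Fever was induced by subcutaneous 1 mL of filtered 5% peptone preincubated 48 h at 37 °C. Oral doses as in the analgesic test (top dose one-fifth of LD50, stepping down). Rectal thermocouple readings from 4 h after injection, then hourly for 4 h. Activity relative to aspirin = 1.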

[5] = test system: Rattus norvegicus; assay: (§3) Compound was evaluated for its antiinflammatory activity by adjuvant-induced polyarthritis test in rats at a dosage of 200 mg/kg administered orally; assay type: functional; settings: route oral
In short: (§4)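 Female Wistar rats (130–150 g), 8 per dose. Killed Mycobacterium butyricum (0.6 mg in 0.1 mL mineral oil) was injected into the right hind plantar aponeurosis. Oral dosing in 0.5% methocel, once daily, curative scheme from day 14 to day 27. Read-outs: percent change in hind-paw volume versus controls; Newbould 0–4 lesion scores for front paws, tail and ears; plasma inflammation units by nephelometric turbidity before and after 30 min at 56 °C on day 27.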

[6] = test system: Rattus norvegicus; assay: Compound was evaluated for its antiinflammatory activity in the cotton pellet induced granuloma (CPG) in normal rats at the dose 200 mg/kg p.o.; assay type: functional; settings: route oral
In short: (§5)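 Male Wistar rats (150–180 g), 7 per group. Two sterile 50 mg cotton pellets were implanted subcutaneously in the interscapular region under ether. Oral dosing in 0.5% methocel (10 mL/kg) daily for 6 days, starting 6 h after surgery. Animals were killed 24 h after the last dose; pellets with granuloma were dried 24 h at 80 °C. Percent inhibition versus vehicle controls.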

[7] = test system: Rattus norvegicus; assay: as §3; assay type: functional; parameters: unit not given beside the values; settings: route oral; in short: as §4
[8] = test system: Rattus norvegicus; assay: Compound was evaluated for its gastroulcerogenic effect in rats at a peroral dose of 200 mg/kg, P<0.05.; assay type: functional; settings: route oral
[9] = test system: Rattus norvegicus; assay: Compound was evaluated for its antiinflammatory activity in the cotton pellet induced granuloma(CPG) in normal rats at the dose 100 mg/kg p.o.; assay type: functional; settings: route oral; in short: as §5
[10] = organism: Rattus norvegicus; assay: Compound was evaluated for its analgesic activity by Randall-Selitto test in comparison with that of Aspirine; assay type: functional; in short: as §2
[11] = test system: Rattus norvegicus; assay: Compound was evaluated for its antiinflammatory activity in the cotton pellet induced granuloma(CPG) in normal rats at the dose 50 mg/kg p.o.; assay type: functional; settings: route oral; in short: as §5
[12] = test system: Rattus norvegicus; assay: Compound was evaluated for its antiinflammatory activity in the cotton pellet induced granuloma(CPG) in normal rats at the dose 3 mg/kg p.o.; settings: po, read-out: Inhibition
[13] = test system: Rattus norvegicus; assay: Compound was evaluated for its antiinflammatory activity by adjuvant-induced polyarthritis test in rats at a dosage of 1 mg/kg administered orally; assay type: functional; settings: route oral; in short: as §4
[14] = test system: Rattus norvegicus; assay: Compound was evaluated for its antiinflammatory activity by adjuvant-induced polyarthritis test in rats at a dosage of 50 mg/kg administered orally; assay type: functional; settings: route oral; in short: as §4
[15] = test system: Rattus norvegicus; assay: (§6) Compound was evaluated for its antiinflammatory activity by adjuvant-induced polyarthritis test in rats at a dosage of 100 mg/kg administered orally; assay type: functional; settings: route oral; in short: as §4
[16] = test system: Rattus norvegicus; assay: Compound was evaluated for its antiinflammatory activity in the cotton pellet induced granuloma(CPG) in normal rats at the dose 200 mg/kg p.o.; assay type: functional; settings: route oral; in short: as §5
[17] = test system: Rattus norvegicus; assay: as §6; assay type: functional; parameters: unit not given beside the values; settings: route oral; in short: as §4

## Cc1ccc(-c2nc3c4ccccc4ccc3n2C)cc1
[1]
  inhibition in vivo at 200 mg/kg: 21%

## Cn1c(-c2ccccc2O)nc2c3ccccc3ccc21
[1]
  inhibition in vivo at 200 mg/kg: 1%

## Cn1c(-c2ccc3c(c2)OCO3)nc2c3ccccc3ccc21
[1]
  inhibition in vivo at 200 mg/kg: 28%

## COc1ccc(-c2nc3c4ccccc4ccc3n2C2CCCCC2)cc1
[1]
  inhibition in vivo at 200 mg/kg: 16%

## Cn1c(-c2ccc(O)cc2)nc2c3ccccc3ccc21
[1]
  inhibition in vivo at 200 mg/kg: 4%

## Cn1c(-c2ccc(Cl)cc2)nc2c3ccccc3ccc21
[1]
  inhibition in vivo at 200 mg/kg: 21%

## COc1ccc(-c2nc3c(ccc4ccccc43)[nH]2)cc1
[1]
  inhibition in vivo at 200 mg/kg: 10%

## CC(=O)Nc1ccc(-c2nc3c4ccccc4ccc3n2C)cc1
[2]
  inhibition in vivo at 100 mg/kg: 29%
[1]
  inhibition in vivo at 200 mg/kg: 35%

## CCC(CC)n1c(-c2ccc(OC)cc2)nc2c3ccccc3ccc21
[1]
  inhibition in vivo at 200 mg/kg: 11%

## COc1ccc(-c2nc3c4ccccc4ccc3n2CC(C)C)cc1
[1]
  inhibition in vivo at 200 mg/kg: 30%

## COc1ccc(-c2nc3c4ccccc4ccc3n2C(C)(C)C)cc1
[1]
  inhibition in vivo at 200 mg/kg: 19%

## CC(C)Oc1ccc(-c2nc3c4ccccc4ccc3n2C)cc1
[2]
  inhibition in vivo at 100 mg/kg: 25%
[1]
  inhibition in vivo at 200 mg/kg: 31%

## COc1ccc(-c2nc3c4ccccc4ccc3n2C)cc1
[3]
  Activity: 1.2
[4]
  Activity: 1
[5]
  Arthritis scores: 40
  Inflammation units: 46
[6]
  inhibition in vivo at 200 mg/kg: 40%
[2]
  inhibition in vivo at 100 mg/kg: 41%
[1]
  inhibition in vivo at 200 mg/kg: 53%
[7]
  Mean volume of hind paws: 33
[8]
  Ulcerogenic index: 0.31

## CCCn1c(-c2ccc(OC)cc2)nc2c3ccccc3ccc21
[1]
  inhibition in vivo at 200 mg/kg: 20%

## CN(C)c1ccc(-c2nc3c4ccccc4ccc3n2C)cc1
[9]
  inhibition in vivo at 100 mg/kg: 24%
[2]
  inhibition in vivo at 100 mg/kg: 54%
[1]
  inhibition in vivo at 200 mg/kg: 68%
[8]
  Ulcerogenic index: 1.07

## Cn1c(-c2ccc[nH]2)nc2c3ccccc3ccc21
[1]
  inhibition in vivo at 200 mg/kg: 1%

## Cl.Cl.Cn1c(-c2cccnc2)nc2c3ccccc3ccc21
[1]
  inhibition in vivo at 200 mg/kg: 12%

## Cl.Cn1c(-c2ccccn2)nc2c3ccccc3ccc21
[1]
  inhibition in vivo at 200 mg/kg: 24%

## CC(=O)Oc1ccccc1C(=O)O [ASPIRIN]
[10]
  Activity: 1
[4]
  Activity: 1
[11]
  inhibition in vivo at 50 mg/kg: 24%
[8]
  Ulcerogenic index: 1.6

## COc1ccc2c(c1)c(CC(=O)O)c(C)n2C(=O)c1ccc(Cl)cc1 [INDOMETHACIN]
[10]
  Activity: 34
[4]
  Activity: 15.4
[12]
  inhibition in vivo at 3 mg/kg: 41%
[13]
  Arthritis scores: 65
  Inflammation units: 82
  Mean volume of hind paws: 52
[8]
  Ulcerogenic index: 1.5

## CCCCC1C(=O)N(c2ccccc2)N(c2ccccc2)C1=O [PHENYLBUTAZONE]
[10]
  Activity: 6.5
[4]
  Activity: 4
[11]
  inhibition in vivo at 50 mg/kg: 38%
[14]
  Arthritis scores: 58
  Inflammation units: 68
  Mean volume of hind paws: 45
[8]
  Ulcerogenic index: 1.4

## COc1ccc(-c2nc3c4ccccc4ccc3n2C(C)C)cc1 [TOMOXIPROLE]
[10]
  Activity: 2.2
[4]
  Activity: 0.7
[15]
  Arthritis scores: 77
  Inflammation units: 93
[16]
  inhibition in vivo at 200 mg/kg: 45%
[2]
  inhibition in vivo at 100 mg/kg: 45%
[1]
  inhibition in vivo at 200 mg/kg: 48%
[17]
  Mean volume of hind paws: 43
